Test results from ChEMBL document CHEMBL1143255, “Standard protecting groups create potent and selective kappa opioids: salvinorin B alkoxymethyl ethers” (Bioorg Med Chem, 2008).
pEC50, pKi: −log10 of the molar value.

How the values were obtained:
[1] = biological target: T1, Kappa-type opioid receptor (Homo sapiens, UniProt P41145); assay: Agonist activity at human kappa opioid receptor expressed in CHO cells assessed as stimulation of [35S]GTPgammaS binding; assay type: functional, cell-based
T1 sequence (P41145 whole entry): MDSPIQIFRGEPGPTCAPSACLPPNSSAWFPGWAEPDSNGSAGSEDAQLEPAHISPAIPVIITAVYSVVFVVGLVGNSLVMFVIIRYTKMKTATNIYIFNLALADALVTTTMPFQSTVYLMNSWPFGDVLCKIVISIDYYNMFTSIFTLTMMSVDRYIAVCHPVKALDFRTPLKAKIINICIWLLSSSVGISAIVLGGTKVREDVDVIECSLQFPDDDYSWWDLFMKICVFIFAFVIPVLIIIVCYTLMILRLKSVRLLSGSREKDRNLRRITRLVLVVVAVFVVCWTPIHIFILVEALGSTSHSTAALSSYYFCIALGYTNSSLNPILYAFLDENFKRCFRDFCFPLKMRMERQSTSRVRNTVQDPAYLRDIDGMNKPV
Outline: (§1)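 Potency and efficacy from [35S]GTPγS binding to membranes of CHO cells stably expressing human κ receptor; testing blinded to compound identity and molecular mass.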

[2] = biological target: T1, Kappa-type opioid receptor; assay: Agonist activity at human kappa opioid receptor expressed in CHO cells assessed as stimulation of [35S]GTPgammaS binding relative to U50488H; assay type: functional, cell-based; outline: as §1
Mu-type opioid receptor = Mu-type opioid receptor (Rattus norvegicus, UniProt P33535); assay: Displacement of [3H]diprenorphine from rat mu opioid receptor expressed in CHO cells; assay type: cell-based
Sequence of Mu-type opioid receptor (P33535 whole entry): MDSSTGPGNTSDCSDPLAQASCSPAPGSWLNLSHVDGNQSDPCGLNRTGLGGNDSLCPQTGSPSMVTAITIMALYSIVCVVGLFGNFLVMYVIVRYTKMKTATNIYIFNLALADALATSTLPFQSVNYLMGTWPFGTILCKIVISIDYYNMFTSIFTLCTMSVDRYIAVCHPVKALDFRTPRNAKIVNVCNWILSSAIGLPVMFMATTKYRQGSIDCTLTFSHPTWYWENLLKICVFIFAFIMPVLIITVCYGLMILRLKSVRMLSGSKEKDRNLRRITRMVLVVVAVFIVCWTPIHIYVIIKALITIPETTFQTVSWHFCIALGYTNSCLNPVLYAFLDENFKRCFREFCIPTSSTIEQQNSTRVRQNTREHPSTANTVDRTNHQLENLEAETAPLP
Outline: (§2)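 Competitive inhibition of [3H]diprenorphine binding to membranes from CHO cells stably transfected with human κ, rat μ or mouse δ receptor; testing blinded to compound identity and molecular mass; mean of three independent experiments in duplicate.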

[3] = biological target: T1, Kappa-type opioid receptor; assay: Displacement of [3H]diprenorphine from human kappa opioid receptor expressed in CHO cells; assay type: cell-based; outline: as §2
[4] = biological target: Delta-type opioid receptor (Mus musculus, UniProt P32300); assay: Displacement of [3H]diprenorphine from mouse delta opioid receptor expressed in CHO cells; assay type: cell-based; outline: as §2
Sequence of Delta-type opioid receptor (P32300 whole entry): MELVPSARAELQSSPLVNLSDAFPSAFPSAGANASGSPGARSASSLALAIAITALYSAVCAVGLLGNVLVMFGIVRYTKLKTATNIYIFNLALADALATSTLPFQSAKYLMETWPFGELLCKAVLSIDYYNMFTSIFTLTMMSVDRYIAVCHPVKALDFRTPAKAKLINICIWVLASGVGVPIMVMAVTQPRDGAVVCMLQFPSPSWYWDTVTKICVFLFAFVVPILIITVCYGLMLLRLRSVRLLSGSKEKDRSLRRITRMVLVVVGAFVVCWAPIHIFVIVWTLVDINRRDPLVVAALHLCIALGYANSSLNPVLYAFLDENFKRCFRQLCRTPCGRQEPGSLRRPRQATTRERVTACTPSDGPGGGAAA

[5] = Selectivity for human kappa opioid receptor over rat mu opioid receptor
[6] = Selectivity for human kappa opioid receptor over mouse delta opioid receptor

SMILES | pEC50 [1] | Emax [2] | pKi (Mu-type opioid receptor) | pKi [3] | pKi [4] | Selectivity ratio [5] | Selectivity ratio [6] | pKi (Mu-type opioid receptor; cho) | pKi ([4]; cho)
COC(=O)[C@@H]1C[C@H](OCOCC(F)(F)F)C(=O)[C@H]2[C@@]1(C)CC[C@H]1C(=O)O[C@H](c3ccoc3)C[C@]21C | 7.12 | 81% | < 6.00 | 7.51 | < 6.00 |  |  |  | 
CCO[C@H]1C[C@@H](C(=O)OC)[C@]2(C)CC[C@H]3C(=O)O[C@H](c4ccoc4)C[C@]3(C)[C@H]2C1=O [DEOXY SALVINORIN A] | 7.74 |  |  |  |  |  |  |  | 
CCOCO[C@H]1C[C@@H](C(=O)OC)[C@]2(C)CC[C@H]3C(=O)O[C@H](c4ccoc4)C[C@]3(C)[C@H]2C1=O [SALVINORIN B ETHOXYMETHYL ETHER] | 9.85 | 81% | < 6.00 | 9.49 | < 6.00 | > 3000 | > 3000 |  | 
COC(=O)[C@@H]1C[C@H](OCOCCF)C(=O)[C@H]2[C@@]1(C)CC[C@H]1C(=O)O[C@H](c3ccoc3)C[C@]21C | 8.42 | 81% | < 6.00 | 8.72 | < 6.00 | > 500 |  |  | 
CCCOCO[C@H]1C[C@@H](C(=O)OC)[C@]2(C)CC[C@H]3C(=O)O[C@H](c4ccoc4)C[C@]3(C)[C@H]2C1=O [SALVINORIN B PROPOXYMETHYL ETHER] | 8.28 | 81% | < 6.00 | 8.66 | < 6.00 |  |  |  | 
COC(=O)[C@@H]1C[C@H](OCOC(C)(C)C)C(=O)[C@H]2[C@@]1(C)CC[C@H]1C(=O)O[C@H](c3ccoc3)C[C@]21C | 6.97 | 81% | < 6.00 | 7.46 | < 6.00 |  |  |  | 
CCOC(C)O[C@H]1C[C@@H](C(=O)OC)[C@]2(C)CC[C@H]3C(=O)O[C@H](c4ccoc4)C[C@]3(C)[C@H]2C1=O (some centres undefined) [listing 1 of 3 here] |  |  | < 6.00 |  | < 6.00 |  |  |  | 
COC(=O)[C@@H]1C[C@H](OCF)C(=O)[C@H]2[C@@]1(C)CC[C@H]1C(=O)O[C@H](c3ccoc3)C[C@]21C [SALVINORIN B FLUOROMETHYL ETHER] | 7.59 | 81% | < 6.00 | 7.30 | < 6.00 |  |  |  | 
CCCCOCO[C@H]1C[C@@H](C(=O)OC)[C@]2(C)CC[C@H]3C(=O)O[C@H](c4ccoc4)C[C@]3(C)[C@H]2C1=O [SALVINORIN B BUTOXYMETHYL ETHER] | 7.70 | 81% | < 6.00 | 8.28 | < 6.00 |  |  |  | 
COCCOCO[C@H]1C[C@@H](C(=O)OC)[C@]2(C)CC[C@H]3C(=O)O[C@H](c4ccoc4)C[C@]3(C)[C@H]2C1=O | 6.49 | 81% | < 6.00 | 6.85 | < 6.00 |  |  |  | 
COC(=O)[C@@H]1C[C@H](OCSC)C(=O)[C@H]2[C@@]1(C)CC[C@H]1C(=O)O[C@H](c3ccoc3)C[C@]21C [SALVINORIN B METHYLTHIOMETHYL ETHER] | 7.51 | 81% | < 6.00 | 7.89 | < 6.00 |  |  |  | 
CCOC(C)O[C@H]1C[C@@H](C(=O)OC)[C@]2(C)CC[C@H]3C(=O)O[C@H](c4ccoc4)C[C@]3(C)[C@H]2C1=O (some centres undefined) [listing 2 of 3 here] |  |  |  |  |  |  |  | < 6.00 | < 6.00
CCOC(C)O[C@H]1C[C@@H](C(=O)OC)[C@]2(C)CC[C@H]3C(=O)O[C@H](c4ccoc4)C[C@]3(C)[C@H]2C1=O (some centres undefined) [listing 3 of 3 here] |  | 81% |  |  |  |  |  |  | 
COC(=O)[C@@H]1C[C@H](OCOCc2ccccc2)C(=O)[C@H]2[C@@]1(C)CC[C@H]1C(=O)O[C@H](c3ccoc3)C[C@]21C [SALVINORIN B BENZYLOXYMETHYL ETHER] | 6.56 | 81% | < 6.00 | 6.83 | < 6.00 |  |  |  | 
COC(=O)[C@@H]1C[C@H](OCOCC[Si](C)(C)C)C(=O)[C@H]2[C@@]1(C)CC[C@H]1C(=O)O[C@H](c3ccoc3)C[C@]21C | 5.78 | 81% | < 6.00 | < 6.00 | < 6.00 |  |  |  | 
COC(=O)[C@@H]1C[C@H](OCOC(C)C)C(=O)[C@H]2[C@@]1(C)CC[C@H]1C(=O)O[C@H](c3ccoc3)C[C@]21C [SALVINORIN B ISOPROPOXYMETHYL ETHER] | 8.38 | 81% | < 6.00 | 8.80 | < 6.00 |  |  |  | 
COC(=O)[C@@H]1C[C@H](OC(C)(C)OC)C(=O)[C@H]2[C@@]1(C)CC[C@H]1C(=O)O[C@H](c3ccoc3)C[C@]21C | 7.14 | 81% | < 6.00 | 7.14 | < 6.00 |  |  |  | 
COC(=O)[C@@H]1C[C@H](OC2CCCCO2)C(=O)[C@H]2[C@@]1(C)CC[C@H]1C(=O)O[C@H](c3ccoc3)C[C@]21C (some centres undefined) | 8.55 | 81% | < 6.00 | 8.40 | < 6.00 |  |  |  | 
